Experiment [1] concerns PC-3. In words: Induction of autophagy-mediated apoptosis in human PC3 cells assessed as increase in cleave PARP level at 10 uM measured after 24 hrs by western blot analysis. The class given is functional, cell-based. The method, boiled down:
(§1)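 PC3 cells treated at 10 or 20 μM; cleaved PARP and LC3II levels assessed by immunoblot as apoptosis and autophagy markers.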
For orientation: A western blot detects proteins with antibodies after separation by electrophoresis.

Experiment [2] has as its system PC-3. The experiment can be described thus: Induction of autophagy-mediated apoptosis in human PC3 cells assessed as increase in cleave PARP level at 20 uM measured after 24 hrs by western blot analysis. The class given is functional, cell-based. The method, boiled down:
as §1

Experiment [3] deals with PC-3. The experiment can be described thus: Induction of autophagy in human PC3 cells assessed as increased of LC3-II level at 10 uM incubated for 24 hrs by Western blot analysis. The class given is functional, cell-based. The method, boiled down:
as §1

Experiment [4] deals with Small ubiquitin-related modifier 1 (Homo sapiens) (UniProt P63165). In words: Inhibition of SUMO1 (unknown origin) assessed as reduction in SUMOylated RanGAP1 level at 50 uM incubated for 60 mins by western blot analysis. The method, boiled down: (§2)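 Cell-free RanGAP1 SUMOylation reaction; compounds dissolved in the reaction medium at 50 μM for the initial screen, then retested at 5 μM.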
Sequence of Small ubiquitin-related modifier 1 (Homo sapiens) (P63165 whole entry): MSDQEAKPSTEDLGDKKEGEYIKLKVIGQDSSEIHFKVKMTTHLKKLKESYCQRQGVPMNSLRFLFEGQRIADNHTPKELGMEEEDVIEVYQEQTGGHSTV

Experiment [5] shares this target. In words: Inhibition of SUMO1 in human PC3 cells assessed as reduction in SUMOylation level at 10 to 20 uM measured after 24 hrs by western blot analysis. Particulars: PC-3, dose microM 10-20, time 24.0 hrs. The class given is cell-based.
Experiment [6] has the same target. In words: Inhibition of SUMO1 in human MDA-MB-231 cells assessed as reduction in SUMOylation level at 10 uM measured after 24 hrs by western blot analysis. In kind it is cell-based.
The subject of experiment [7] is PC-3. The experiment can be described thus: Induction of autophagy in human PC3 cells assessed as increased of LC3-II level at 20 uM incubated for 24 hrs by Western blot analysis. In kind it is functional, cell-based. The method, boiled down: as §1
For experiment [8], the target named is Small ubiquitin-related modifier 1 (Homo sapiens) (UniProt P63165). In words: Inhibition of SUMO1 (unknown origin) assessed as reduction in SUMOylated RanGAP1 level at 5 uM incubated for 60 mins by western blot analysis. The method, boiled down:
as §2

The target in experiment [9] is Small ubiquitin-related modifier 2 (Homo sapiens) (UniProt P61956). In words: Inhibition of SUMO2 in human PC3 cells assessed as reduction in SUMOylation level at 10 uM measured after 24 hrs by western blot analysis. The class given is cell-based. Particulars: PC-3.
Sequence of Small ubiquitin-related modifier 2 (Homo sapiens) (P61956 whole entry): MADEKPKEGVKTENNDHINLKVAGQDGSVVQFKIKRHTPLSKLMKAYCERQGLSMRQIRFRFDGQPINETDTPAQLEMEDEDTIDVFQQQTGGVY
The subject of the next experiment is PC3 (Homo sapiens). In words: Cytotoxicity against human PC3 cells assessed as cell death at 10 to 20 uM incubated for 24 hrs by crystal violet staining based spectrophotometric analysis. Particulars: dose microM 10-20, time 24.0 hrs.
The test system of experiment [10] is PC-3. The experiment can be described thus: Cytotoxicity against human PC3 cells assessed as reduction in cell viability incubated for 48 hrs by crystal violet staining based spectrophotometric analysis. The class given is functional. Particulars: PC-3, 48 h. The method, boiled down: (§3)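 PC3 and MDA-MB-231 cells exposed to compounds for 48 h at 10 or 20 μM; viability compared with nontreated cells (significance P ≤ 0.05); IC50 values determined in both lines; at least three independent experiments, mean ± SEM.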

Another experiment relates to MDA-MB-231. In words: Cytotoxicity against human MDA-MB-231 cells assessed as reduction in cell viability incubated for 48 hrs by crystal violet staining based spectrophotometric analysis. The class given is functional. Particulars: MDA-MB-231, 48 h. The method, boiled down:
as §3

Molecules are shown by their SMILES. The source made the active and inactive calls. No cut-off for these calls is given here.

Take `CCCCCCCCC/C=C/c1cccc(O)c1C(=O)O`: the result in the experiment with PC-3 [1], with PC-3 [2], in the experiment on PC-3 [3], with PC-3 [7] and in the experiment with PC3 (Homo sapiens) was Active. For the same compound, the inhibition entry in experiment [4], in [5], in experiment [6], in experiment [8] and in experiment [9] was “Active” throughout.
With `CCCCCCCCCCCc1cccc(O)c1C(=O)O`, the result in the experiment with PC-3 [1], in the experiment with PC-3 [2], in the experiment with PC-3 [3], with PC-3 [7] and with PC3 (Homo sapiens) was Active. For the same compound, the inhibition entry in [4], in [5], in [6] and in experiment [9] was “Active” throughout.
On to `CCCCCCCCCCCCCc1ccc(C(=O)O)c(O)c1`, for which, in experiment [4], the inhibition entry was “inactive”.
What is called IC50 is the concentration that gives 50% inhibition. Regarding `CCCCCCCCCCC/C=C/c1cccc(O)c1C(=O)O`, the result in the experiment on PC-3 [1], with PC-3 [2], in the experiment on PC-3 [3], with PC-3 [7] and with PC3 (Homo sapiens) was Active. Also, the inhibition result in [4], in experiment [5], in experiment [6], in experiment [8] and in experiment [9] was “Active” in each case. For the same compound, the IC50 is 10.8 µM in the experiment on PC-3 [10] and 8.2 µM in the experiment on MDA-MB-231.
For the compound `CCCCCCCCCCCCCCCc1ccc(C(=O)O)c(O)c1`, the inhibition result in experiment [4] is “inactive”.
In the case of `CCCCCCCCC/C=C/c1cccc(C(=O)O)c1O`, the inhibition result in experiment [4] is “inactive”.
As for `CCCCCCCCCCCCC/C=C/c1ccc(O)c(C(=O)O)c1`, in [4], the inhibition result is “inactive”.
Turning to `CCCCCCCCC/C=C/c1ccc(O)c(C(=O)O)c1`, the inhibition result in experiment [4] was “inactive”.
Take `CCCCCCCCCCCCCCCc1cccc(O)c1C(=O)O`: the inhibition result in experiment [4] is “Active”.
In the case of `CCCCCCCCC/C=C/c1ccc(C(=O)O)c(O)c1`, the inhibition entry in experiment [4] is “inactive”.
On to `CCCCCCCCCCCc1cccc(C(=O)O)c1O`, for which the inhibition result in [4] was “inactive”.
For the compound `CCCCCCCCCCCCCCCc1ccc(O)c(C(=O)O)c1`, in experiment [4], the inhibition result was “inactive”.
As for `CCCCCCCCCCC/C=C/c1ccc(C(=O)O)c(O)c1`, the inhibition entry in experiment [4] is “inactive”.
For the compound `CCCCCCCCCCCCC/C=C/c1cccc(O)c1C(=O)O`, the inhibition entry in experiment [4] is “Active”.
Regarding `CCCCCCCCCCC/C=C/c1ccc(O)c(C(=O)O)c1`, the inhibition result in [4] was “inactive”.
`CCCCCCCCCCCCCc1cccc(O)c1C(=O)O`: the outcome in the experiment on PC-3 [1], in the experiment with PC-3 [2], in the experiment with PC-3 [3], with PC-3 [7] and in the experiment on PC3 (Homo sapiens) was Active. In addition, the inhibition result in [4], in experiment [5], in experiment [6] and in experiment [9] was “Active” throughout.
Turning to `CCCCCCCCCCCCC/C=C/c1cccc(C(=O)O)c1O`, the inhibition entry in [4] is “inactive”.
Regarding `CCCCCC/C=C/c1cccc(O)c1C(=O)O`, the inhibition result in [4] is “inactive”.
For `CCCCCCCCc1cccc(O)c1C(=O)O`, the inhibition result in [4] is “inactive”.
As for `CCCCCCc1cccc(O)c1C(=O)O`, the inhibition result in experiment [4] was “inactive”.
The same measure, in the same setting: to `CCCCCCCCCCCc1ccc(O)c(C(=O)O)c1` belongs “inactive”; to `CCCCCCCCCCCCCCCc1cccc(C(=O)O)c1O`, “inactive”.
For `CCCCCCCCCCCc1ccc(C(=O)O)c(O)c1`, the inhibition entry in experiment [4] is “inactive”.
In the case of `CCCCCCCCCCCCCc1ccc(O)c(C(=O)O)c1`, in experiment [4], the inhibition result was “inactive”.
Same read-out and setting: to `CCCCCCCCCCC/C=C/c1cccc(C(=O)O)c1O` belongs “inactive”.
As for `CCCCCCCCCCCCCc1cccc(C(=O)O)c1O`, the outcome with PC-3 [1] and in the experiment with PC-3 [3] was inactive. In addition, the result with PC-3 [2] and in the experiment on PC-3 [7] was Active. Besides, the inhibition entry in experiment [4], in [5] and in experiment [6] was “inactive” in each case. The IC50 came to 14.8 µM in the experiment with PC-3 [10] and 12.8 µM with MDA-MB-231.
As to `CCCC/C=C/c1cccc(O)c1C(=O)O`, the inhibition entry in experiment [4] was “inactive”.
Take `CCCCCCCCCCCCC/C=C/c1ccc(C(=O)O)c(O)c1`: the inhibition entry in experiment [4] was “inactive”.

The record behind these values is ChEMBL document CHEMBL4725472, “Synthesis and Evaluation of Ginkgolic Acid Derivatives as SUMOylation Inhibitors” (ACS Med Chem Lett, 2020).
